ChEMBL document CHEMBL2176871, “Development of ligands at γ-aminobutyrric acid type A (GABAA) receptor subtype as new agents for pain relief” (Bioorg Med Chem, 2011)
Activity calls are given as the source filed them.

Assays:
[1] = Displacement of [3H]Ro151788 from GABA(A)/BzR in bovine cerebral cortex membrane; format: cell membranes, Bos taurus
In short: (§1)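 Bovine cerebral cortex membranes in 50 mM Tris-citrate pH 7.4; [3H]flumazenil displacement. Compounds first tested at a fixed 10 µM; Ki determined only when inhibition exceeded 80%, using at least six concentrations. Five experiments run in triplicate; IC50 obtained by iterative curve fitting and converted to Ki with the Cheng–Prusoff equation.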

[2] = tested on: Rattus norvegicus; assay: Toxicity in Sprague-Dawley rat mononeuropathy pain model assessed as effect on contralateral paw pressure at 30 mg/kg, po after 45 mins by paw pressure test; format: organism-based; parameters: dose 30 mg/kg, route oral; details: in vivo, 0.75 h
In short: (§2)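 Same sciatic-ligation rat model, 14 days after surgery. Threshold measured on the non-operated contralateral hind paw by analgesimeter at 32 g/s; first-struggle endpoint; 250 g cut-off; pretest rats outside 40–75 g rejected. Compound given po in 10 ml/kg; readings at 15, 30 and 45 min.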

[3] = tested on: Rattus norvegicus; assay: Toxicity in Sprague-Dawley rat mononeuropathy pain model assessed as effect on contralateral paw pressure at 10 mg/kg, po after 15 mins by paw pressure test; format: organism-based; parameters: dose 10 mg/kg, route oral; details: in vivo, 0.25 h; in short: as §2
[4] = tested on: Rattus norvegicus; assay: Antinociceptive activity in Sprague-Dawley rat mononeuropathy pain model assessed as increase in injured paw pressure at 10 mg/kg, po after 30 mins by paw pressure test relative to non-treated control; format: functional
In short: (§3)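 Chronic constriction injury: loose ligatures placed on the common sciatic nerve under chloral hydrate; contralateral sham dissection. Tested 14 days after surgery. Paw pressure applied at 32 g/s; threshold taken as the force causing the first struggle; cut-off 250 g; pretest outliers (<40 g or >75 g) excluded. Oral dosing in 10 ml/kg; read at 15, 30 and 45 min; compared with a CMC-treated group.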

[5] = tested on: Mus musculus; assay: Antihyperalgesic activity against streptozotocin-induced hyperalgesia in Swiss albino mouse […] assessed as licking latency time at 30 mg/kg, po after 15 mins by hot plate test (reference value: 10.4 +/- 0.8 secs); format: functional
[6] = tested on: Rattus norvegicus; assay: Antinociceptive activity in Sprague-Dawley rat mononeuropathy pain model assessed as increase in injured paw pressure at 10 mg/kg, po after 45 mins by paw pressure test relative to non-treated control; format: functional; in short: as §3
[7] = tested on: Mus musculus; assay: Antihyperalgesic activity Swiss albino mouse […] assessed as licking latency time at 30 mg/kg, po after 30 mins by hot plate test (reference value: 14.9 +/- 1.1 secs); format: functional
In short: (§4)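 Hot plate at 52.5 ± 0.1 °C in non-diabetic male Swiss mice. Latency to licking of fore or hind paws was timed before dosing and every 15 min up to 60 min after oral dosing. Mice with pretest latencies below 12 s or above 18 s were excluded. Cut-off was 45 s.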

[8] = tested on: Mus musculus; assay: Antihyperalgesic activity against streptozotocin-induced hyperalgesia in Swiss albino mouse […] assessed as licking latency time at 30 mg/kg, po after 60 mins by hot plate test (reference value: 10.4 +/- 0.8 secs); format: functional
[9] = tested on: Rattus norvegicus; assay: Toxicity in Sprague-Dawley rat mononeuropathy pain model assessed as effect on contralateral paw pressure at 3 mg/kg, po after 45 mins by paw pressure test; format: organism-based; parameters: dose 3 mg/kg, route oral; details: in vivo, 0.75 h; in short: as §2
[10] = tested on: Rattus norvegicus; assay: Toxicity in Sprague-Dawley rat mononeuropathy pain model assessed as effect on contralateral paw pressure at 10 mg/kg, po after 30 mins by paw pressure test; format: organism-based; parameters: dose 10 mg/kg, route oral; details: in vivo, 0.5 h; in short: as §2
[11] = tested on: Rattus norvegicus; assay: Antinociceptive activity in Sprague-Dawley rat mononeuropathy pain model assessed as increase in injured paw pressure at 30 mg/kg, po after 30 mins by paw pressure test relative to non-treated control; format: functional; in short: as §3
[12] = species: Bos taurus; assay: Displacement of [3H]Ro151788 from GABA(A)/BzR in bovine cerebral cortex membrane at 10 uM; format: cell membranes; in short: as §1
[13] = tested on: Rattus norvegicus; assay: Antinociceptive activity in Sprague-Dawley rat mononeuropathy pain model assessed as increase in injured paw pressure at 3 mg/kg, po after 30 mins by paw pressure test relative to non-treated control; format: functional; in short: as §3
[14] = tested on: Mus musculus; assay: Antihyperalgesic activity against streptozotocin-induced hyperalgesia in Swiss albino mouse […] assessed as licking latency time at 30 mg/kg, po after 45 mins by hot plate test (reference value: 10.4 +/- 0.8 secs); format: functional
[15] = tested on: Rattus norvegicus; assay: Antinociceptive activity in Sprague-Dawley rat mononeuropathy pain model assessed as increase in injured paw pressure at 10 mg/kg, po after 15 mins by paw pressure test relative to non-treated control; format: functional; in short: as §3
[16] = tested on: Rattus norvegicus; assay: Toxicity in Sprague-Dawley rat mononeuropathy pain model assessed as effect on contralateral paw pressure at 30 mg/kg, po after 30 mins by paw pressure test; format: organism-based; parameters: dose 30 mg/kg, route oral; details: in vivo, 0.5 h; in short: as §2
[17] = tested on: Rattus norvegicus; assay: Toxicity in Sprague-Dawley rat mononeuropathy pain model assessed as effect on contralateral paw pressure at 3 mg/kg, po after 30 mins by paw pressure test; format: organism-based; parameters: dose 3 mg/kg, route oral; details: in vivo, 0.5 h; in short: as §2
[18] = tested on: Mus musculus; assay: Antihyperalgesic activity Swiss albino mouse […] assessed as licking latency time at 30 mg/kg, po after 45 mins by hot plate test (reference value: 14.9 +/- 1.1 secs); format: functional; in short: as §4
[19] = tested on: Mus musculus; assay: Anxiolytic-like activity in Swiss albino mouse at 10 mg/kg, po after 30 mins by light/dark box test; format: functional, organism-based; parameters: dose 10 mg/kg
In short: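 Male Swiss mice tested in a two-compartment light/dark box. Transfers between compartments and time spent in the lit side recorded. Compound given po 30 min before testing, in 10 ml/kg; flumazenil given i.p. for antagonism; 8 mice per group.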

[20] = tested on: Rattus norvegicus; assay: Toxicity in Sprague-Dawley rat mononeuropathy pain model assessed as effect on contralateral paw pressure at 3 mg/kg, po after 15 mins by paw pressure test; format: organism-based; parameters: dose 3 mg/kg, route oral; details: in vivo, 0.25 h; in short: as §2
[21] = tested on: Mus musculus; assay: Analgesic activity in Swiss albino mouse abdominal constriction model assessed as decrease in number of acetic acid-induced writhing at 10 to 30 mg/kg, po after 30 mins; format: functional, organism-based; details: Abdomen
In short: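 Male Swiss albino mice (23–30 g). Compounds given po in 1% CMC vehicle 30 min before the test. Acetic acid 0.6% injected i.p. at 10 ml/kg. Stretching movements were counted for 10 min, starting 5 min after the acetic acid injection. 8–15 mice per group.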

[22] = tested on: Rattus norvegicus; assay: Antinociceptive activity in Sprague-Dawley rat mononeuropathy pain model assessed as increase in injured paw pressure at 3 mg/kg, po after 45 mins by paw pressure test relative to non-treated control; format: functional; in short: as §3
[23] = tested on: Rattus norvegicus; assay: Antinociceptive activity in Sprague-Dawley rat mononeuropathy pain model assessed as increase in injured paw pressure at 30 mg/kg, po after 15 mins by paw pressure test relative to non-treated control; format: functional; in short: as §3
[24] = tested on: Rattus norvegicus; assay: Toxicity in Sprague-Dawley rat mononeuropathy pain model assessed as effect on contralateral paw pressure at 10 mg/kg, po after 45 mins by paw pressure test; format: organism-based; parameters: dose 10 mg/kg, route oral; details: in vivo, 0.75 h; in short: as §2
[25] = tested on: Rattus norvegicus; assay: Antinociceptive activity in Sprague-Dawley rat mononeuropathy pain model assessed as increase in injured paw pressure at 3 mg/kg, po after 15 mins by paw pressure test relative to non-treated control; format: functional; in short: as §3
[26] = tested on: Mus musculus; assay: Antihyperalgesic activity against streptozotocin-induced hyperalgesia in Swiss albino mouse […] assessed as licking latency time at 30 mg/kg, po after 30 mins by hot plate test (reference value: 10.4 +/- 0.8 secs); format: functional
[27] = tested on: Rattus norvegicus; assay: Antinociceptive activity in Sprague-Dawley rat mononeuropathy pain model assessed as increase in injured paw pressure at 30 mg/kg, po after 45 mins by paw pressure test relative to non-treated control; format: functional; in short: as §3
[28] = tested on: Rattus norvegicus; assay: Toxicity in Sprague-Dawley rat mononeuropathy pain model assessed as effect on contralateral paw pressure at 30 mg/kg, po after 15 mins by paw pressure test; format: organism-based; parameters: dose 30 mg/kg, route oral; details: in vivo, 0.25 h; in short: as §2
[29] = tested on: Mus musculus; assay: Anticonvulsant activity in Swiss albino mouse […] assessed as protection against intraperitoneally administered pentylenetetrazol-induced seizures at 30 mg/kg, po after 30 mins; format: functional
In short: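 Male Swiss albino mice. Compounds given po and PTZ 90 mg/kg injected 30 min later; PTZ was dissolved in 0.9% NaCl saline. Clonic generalized convulsions were recorded over 30 min. Each value is the mean of 10 mice. The methods give the PTZ route as s.c. and the table footnote gives it as ip.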

[30] = tested on: Mus musculus; assay: Antihyperalgesic activity Swiss albino mouse […] assessed as licking latency time at 30 mg/kg, po after 15 mins by hot plate test (reference value: 14.9 +/- 1.1 secs); format: functional; in short: as §4
[31] = tested on: Mus musculus; assay: Antihyperalgesic activity Swiss albino mouse […] assessed as licking latency time at 30 mg/kg, po after 60 mins by hot plate test (reference value: 14.9 +/- 1.1 secs); format: functional; in short: as §4

Structure (SMILES): [O-][n+]1nc2c(I)cnn2c2cc(NCc3ccccc3)ccc21
- Ki [1]: 0.109 nM
- Activity [2]: 62.2 g
- Activity [3]: 64.8 g
- Activity [4]: 44.8 g
- Time [5]: 16.6 s
- Activity [6]: 36.7 g
- Time [7]: 16.9 s
- Time [8]: 17.9 s
- Activity [9]: 60.7 g
- Activity [10]: 61.5 g
- Activity [11]: 42.3 g
- inhibition [12]: > 80%
- Activity [13]: 33.8 g
- Time [14]: 17.3 s
- Activity [15]: 49.5 g
- Activity [16]: 58.9 g
- Activity [17]: 59.5 g
- Time [18]: 15.8 s
- Activity [19]: Active
- Activity [20]: 62.3 g
- Activity [21]: inactive
- Activity [22]: 31.2 g
- Activity [23]: 46.4 g
- Activity [24]: 61.2 g
- Activity [25]: 41.4 g
- Time [26]: 16.4 s
- Activity [27]: 38.1 g
- Activity [28]: 61.7 g
- Activity [29]: 10%
- Time [30]: 16.3 s
- Time [31]: 16.3 s
